Measured values taken from article PMC9884082 (Journal of Medicinal Chemistry, 2023).
Entries after “also recorded” stand apart in the source; their conditions may differ.

Legend:
HT-29 monolayer culture = test: Cell proliferation; format: cell-based, human; conditions: MTT, 60-72 h
Procedure, shortened: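 HT-29 cells kept as monolayers in DMEM:F-12 with 10% FBS and 1% penicillin/streptomycin, passaged before 70% confluence. About 2.5 × 10³ cells/well were incubated overnight (37 °C, 5% CO₂), then exposed to test compound for 60–72 h. MTT (5 mg/mL stock in PBS) was added for 2–3 h and crystals dissolved in DMSO. A590 was read and growth expressed as percent of vehicle; ≥3 replicates.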

[1] = test system: pooled normal human plasma; test: Human plasma clotting time; format: biochemical; conditions: ∼34 to ∼68 s
Procedure, shortened: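 APTT was run in a fibrometer by one-stage recalcification. Test compound was mixed with citrated pooled normal human plasma and prewarmed APTT reagent (ellagic acid). After 4 min at 37 °C, clotting was started with prewarmed 25 mM CaCl₂ and time to clot recorded. A quadratic trend line fitted to the data gave the concentration doubling clotting time.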

[2] = Mouse tail bleeding study; format: in vivo, wild-type ICR mice; conditions: IV; NSGMs 1–100 mg/kg, enoxaparin 224 μg/kg
HT-29 xenografts = test: HT-29 xenograft after FUOX enrichment, IP G2C, FUOX or G2C+FUOX; format: in vivo, NCr nude mice
Procedure, shortened: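 1 × 10⁶ unsorted HT-29 cells were injected subcutaneously into NCr nude mice. Palpable tumors received 25 mg/kg 5-fluorouracil plus 2 mg/kg oxaliplatin IP weekly for 3 weeks. Mice were randomized to vehicle, test compound 50 mg/kg IP three times/week (8 doses), continued 5-FU/oxaliplatin, or both. Tumor volume was followed to sacrifice (n = 2/group) and compared with vehicle.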

[3] = test system: CD133+/CXCR4+ (Dual Hi) HT-29 xenografts; test: Dual Hi HT-29 xenograft after FUOX enrichment, oral G2C or IP G2.2; format: in vivo, NCr nude mice
Procedure, shortened: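 1 × 10⁵ CD133⁺/CXCR4⁺ HT-29 cells were injected subcutaneously into NCr nude mice. Palpable tumors received 50 mg/kg 5-FU plus 5 mg/kg oxaliplatin IP weekly for 3 weeks. Mice were randomized to vehicle or test compound 100 mg/kg PO 5 times/week for 3 weeks, or, in a second experiment, parent 100 mg/kg IP 3 times/week. Xenograft single cells were assessed for 1–3° spheroids. CD133/CXCR4/LGR5 cells were quantified by flow cytometry (30 min staining, 4 °C).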

[4] = test system: intestinal crypt-derived organoids; test: Ex vivo intestinal crypt-derived organoids from treated mice; format: in vivo
[5] = test system: CD133+/CXCR4+ (Dual Hi) HT-29 xenografts; test: Dual Hi HT-29 xenograft after FUOX enrichment, IP G5C or FUOX; format: in vivo, NCr nude mice; conditions: G5C 100 mg/kg IP; FUOX IP weekly
Procedure, shortened: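 1 × 10⁵ FACS-sorted CD133⁺/CXCR4⁺ HT-29 cells were injected subcutaneously into NCr nude mice. Palpable tumors were enriched in vivo with 25 mg/kg 5-fluorouracil plus 2 mg/kg oxaliplatin IP weekly for 3 weeks. Mice were then randomized to vehicle, the same regimen continued, or test compound 100 mg/kg IP three times/week (14 doses). Tumors (n = 2/group) were dissociated into single cells and 1–3° spheroids (50–150 μm) counted in low-adhesion EGF/FGF stem cell medium.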

[6] = Preliminary half-life experiments; format: in vivo; conditions: data not shown

| concentration required for 2-fold increase in APTT [1] | animal weight (HT-29 xenografts; G2C 50 mg/kg IP alone or with FUOX) | animal weight ([3]; daily oral G2C) | bleeding at the site of injection or in organs ([3]; daily oral G2C) | increase in half-life over G2.2 [6] | Structure (SMILES) | cytotoxicity under monolayer conditions (HT-29 monolayer culture) | blood loss, tail bleeding [2] | inhibition of xenografts compared to vehicle (HT-29 xenografts; G2C 50 mg/kg IP (Figure 6B)) | expression of DCAMKL1 and BMI-1 in xenograft lysate (HT-29 xenografts; Western blots) | 3 and 4° spheroid formation from xenograft-derived cells (HT-29 xenografts; ex vivo in CSC media, compared to vehicle) | 3° spheroid formation from xenograft-derived cells ([3]; experiment 1, G2C 100 mg/kg PO) | Dual Hi cell-induced tumor growth ([3]; experiment 1, G2C 100 mg/kg PO 5 times/week for 3 weeks) | tumor growth compared to vehicle ([3]; experiment 2, G2.2 100 mg/kg IP 3 times/week, G2C 100 mg/kg PO 5 times/week, 3 weeks) | proportion of CD133+/CXCR4+ (Dual Hi) and LGR5 cells in xenografts ([3]; flow cytometry, oral G2C) | blood chemistry compared to vehicle ([3]; oral G2C) | ex vivo growth of organoids derived from intestinal crypts ([4]; after IP G2C 50 mg/kg alone or with FUOX) | intestinal crypt-derived organoid growth ([4]; after oral G2C 100 mg/kg 5 times/week for 3 weeks) | ex vivo 3° spheroid growth from xenograft cells [5] |
| --- | --- | --- | --- | --- | --- | --- | --- | --- | --- | --- | --- | --- | --- | --- | --- | --- | --- | --- |
| ~300 µM | no significant change in animal weight | did not lose weight | no obvious sign of major bleeding |  | CC(C)CCC[C@@H](C)[C@H]1CC[C@H]2[C@@H]3CC=C4C[C@@H](OCCOc5cc(-c6oc7cc(OS(=O)(=O)[O-])cc(OCCCOc8cc(OS(=O)(=O)[O-])cc9oc(-c%10ccc(OS(=O)(=O)[O-])c(OS(=O)(=O)[O-])c%10)c(OS(=O)(=O)[O-])c(=O)c89)c7c(=O)c6OS(=O)(=O)[O-])ccc5OS(=O)(=O)[O-])CC[C@]4(C)[C@H]3CC[C@]12C.[Na+].[Na+].[Na+].[Na+].[Na+].[Na+].[Na+] [G2C, Sodium 4-(5-(3-((2-(3-(2-(((8S,9S,10R,13R,14S,17R)-10,13-Dimethyl-17-((R)-6-methylheptan-2-yl)-2,3,4,7,8,9,10,11,12,13,14,15,16,17-tetradecahydro-1H-cyclopenta[a]phenanthren-3-yl)oxy)ethoxy)-4-(sulfonatooxy)phenyl)-4-oxo-3,7-bis(sulfonatooxy)-4H-chromen-5-yl)oxy)propoxy)-4-oxo-3,7-bis(sulfonatooxy)-4H-chromen-2-yl)-1,2-phenylene Bis(sulfate)] | significantly cytotoxic at ∼100 μM | did not exhibit much tail bleeding phenotype | 30% | inhibition in the expression of DCAMKL1 (CSC marker) and BMI-1 (self-renewal marker) | significant inhibition of self-renewing CSCs | significantly inhibited | significantly inhibited Dual Hi cell-induced tumor growth | seemed to reduce tumor growth; also recorded: higher growth inhibition | significantly lower | did not produce any significant change in blood chemistry | did not inhibit ex vivo growth of organoids derived from intestinal crypts | did not reduce intestinal crypt-derived organoid growths |  |
| ~200 µM |  |  |  | ~50% | CC(C)CCC[C@@H](C)[C@H]1CC[C@H]2[C@@H]3CC=C4C[C@@H](OCCCCCOc5cc(-c6oc7cc(OS(=O)(=O)[O-])cc(OCCCOc8cc(OS(=O)(=O)[O-])cc9oc(-c%10ccc(OS(=O)(=O)[O-])c(OS(=O)(=O)[O-])c%10)c(OS(=O)(=O)[O-])c(=O)c89)c7c(=O)c6OS(=O)(=O)[O-])ccc5OS(=O)(=O)[O-])CC[C@]4(C)[C@H]3CC[C@]12C.[Na+].[Na+].[Na+].[Na+].[Na+].[Na+].[Na+] [G5C, Sodium 4-(5-(3-((2-(3-((5-(((8S,9S,10R,13R,14S,17R)-10,13-Dimethyl-17-((R)-6-methylheptan-2-yl)-2,3,4,7,8,9,10,11,12,13,14,15,16,17-tetradecahydro-1H-cyclopenta[a]phenanthren-3-yl)oxy)pentyl)oxy)-4-(sulfonatooxy)phenyl)-4-oxo-3,7-bis(sulfonatooxy)-4H-chromen-5-yl)oxy)propoxy)-4-oxo-3,7-bis(sulfonatooxy)-4H-chromen-2-yl)-1,2-phenylene Bis(sulfate)] | essentially benign toward monolayer cancer cell culture even at ∼400 μM | did not exhibit much tail bleeding phenotype |  |  |  |  |  |  |  |  |  |  | maintain inhibition |
